PubChem BioAssay
Calls of active or inactive are those of the source.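 How the source made its calls, unless noted: active means viability loss from added drug above about 55%, and viability with drug at most 40%, in both replicates (limit read from the data, passing the limit was not always enough); inconclusive means both conditions met in only one replicate; inactive means neither replicate meets both conditions.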 Peptide text beside a SMILES is read from it. * marks the point of attachment. Boc = CC(C)(C)OC(=O)*

How the values were obtained:
[1] = SK-BR-3 cell growth inhibitors, pilot screen, 24 h, human (AID 572;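 active means viability at or below 10% of carrier control in both of two separate runs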;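 further: compound exposure lasted between 18 and 24 h rather than exactly 24 h; 100% = carrier-treated control wells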); conditions: SK-BR-3 viability, CellTiter-Glo luminescence, at 10 µM, stronger effect = lower value
[2] = HUVEC growth inhibition – cell-based, human, primary screen (AID 575;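 active means viability at or below 30% in both replicate assays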;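 further: 100% = median of untreated cell wells with 0.1% DMSO on each plate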); conditions: HUVEC proliferation, CellTiter-Glo luminescence, 72 h; at 10 µM; stronger effect = lower value
In short: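 Assay system: primary human umbilical vein endothelial cells / Buffer or medium: endothelial basal medium with 2% FBS plus growth supplements / Compound dosing: one dose, 10 µM final, 0.1% DMSO / Timing: 72 h treatment at 37 °C / Signal: CTG luminescence / Benchmarks: 32 DMSO-only cell-control wells (high), 32 MePR drug-control wells (low) per plate / Plate: collagen-coated 384-well format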

[3] = growth inhibitors of H69AR lung tumor, primary screen, human, duplicate replicates (AID 580;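 active means viability at or under a set limit in both replicates, limit being median viability minus 3 SD, cut at about 48% in these data, passing the limit was not always enough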;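 further: 100% = mean luminescence of untreated wells and 0% = no signal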); conditions: H69AR lung tumor cells viability, ATP luminescence, 72 h; at 10 µM; stronger effect = lower value
[4] = reversal of MRP1-mediated doxorubicin resistance, pilot screen, H69AR cells, doxorubicin co-treatment (AID 601); conditions: CellTiter-Glo, 72 h, at 10 µM; for differential viability (reversal): stronger effect = higher value
[5] = 384-well plate pilot, post-Golgi transport modulator project, inhibition of yeast transport mutant growth (AID 636; in the data active means inhibition above about 31%); conditions: absorbance 615 nm, about 18 h, stronger effect = higher value
[6] = growth suppression of yeast trafficking mutant, preliminary HTS, modulators of trafficking downstream of Golgi apparatus project, 1536-format plate, OD 615 nm (AID 637; in the data active means inhibition above about 30%); conditions: yeast transport mutant growth, absorbance 615 nm, 18 h; stronger effect = higher value
[7] = H69AR cells + 2 uM doxorubicin, measured here: viability with 2 uM doxorubicin, stronger effect = lower value
[8] = H69AR cells, compound alone cytotoxicity

Structure (SMILES)	viability [1]	viability [2]	viability [3]	differential viability (reversal) ([4]; H69AR cells + 2 uM doxorubicin)	viability [4, 7]	viability [4, 8]	inhibition [5]	inhibition [6]
Cc1ccc(CC2SC(=O)NC2=O)cc1Cl (centres undefined)	107% (inactive)	75.8% (inactive)	92.7% (inactive)	4.26% (inactive)	88.4%	92.7%	3.42% (inactive)	-2.26% (inactive)
O=S(=O)(NCc1ccccn1)c1ccc2c(c1)OCCO2	115% (inactive)	114% (inactive)	109% (inactive)	0.755% (inactive)	108%	109%	-0.81% (inactive)	0.18% (inactive)
Cc1ccc(C)c(-n2nnnc2SCC(=O)NCCC2=CCCCC2)c1	91% (inactive)	73.5% (inactive)	93.2% (inactive)	-11.3% (inactive)	105%	93.2%	-4.66% (inactive)	2.36% (inactive)
Cc1c(NC(=O)C(C)OC(=O)c2cc3c4ccccc4n(C)c3s2)c(=O)n(-c2ccccc2)n1C (centres undefined)	94% (inactive)	80.8% (inactive)	78.4% (inactive)	-10% (inactive)	88.4%	78.4%	-11.4% (inactive)	1.13% (inactive)
CCc1nnc(NC(=O)CSc2nnc3ncccn23)s1	91% (inactive)	108% (inactive)	95.5% (inactive)	-3.16% (inactive)	98.7%	95.5%	-5.07% (inactive)	3.27% (inactive)
COc1cccc(C=Nc2ccc3c(c2)OCCO3)c1O	115% (inactive)	79.2% (inactive)	83% (inactive)	-12% (inactive)	95%	83%	1.95% (inactive)	-0.33% (inactive)
CCOc1cc(C(=O)Nc2c3c(nn2C(C)(C)C)CS(=O)C3)cc(OCC)c1OCC (centres undefined)	103% (inactive)	96.7% (inactive)	101% (inactive)	7.14% (inactive)	93.7%	101%	-1.04% (inactive)	-7.54% (inactive)
Fc1cccc(Nc2cc(-n3cccn3)ncn2)c1	95% (inactive)	72.5% (inactive)	89.6% (inactive)	-4.63% (inactive)	94.3%	89.6%	-7.81% (inactive)	-4.76% (inactive)
CSc1ccccc1NC(=O)CN(c1ccccc1)S(=O)(=O)N(C)C	83% (inactive)	98.3% (inactive)	87.7% (inactive)	2.04% (inactive)	85.7%	87.7%	-8.49% (inactive)	0.18% (inactive)
Cc1ccc(Nc2nc(Oc3ccc(=O)[nH]n3)nc(N(C)C)n2)cc1	81% (inactive)	101% (inactive)	94% (inactive)	16.1% (inactive)	77.9%	94%	-3.7% (inactive)	1.94% (inactive)
Cn1c(=O)c2c(nc(NCCNC(=O)c3ccco3)n2Cc2ccccc2Cl)n(C)c1=O	80% (inactive)	112% (inactive)	72.5% (inactive)	5.75% (inactive)	66.7%	72.5%	-7.57% (inactive)	-4.36% (inactive)
CCn1cc(C(=O)O)c(=O)c2cc(F)c(N3CCNCC3)nc21	106% (inactive)	84% (inactive)	105% (inactive)	3.24% (inactive)	102%	105%	2.34% (inactive)	-2.33% (inactive)
CSCCC(NC(=O)OC(C)(C)C)C(=O)NC(CC(C)C)C(N)=O (stereo not drawn) (Boc-Met-Leu-NH2; configuration not given here)	91% (inactive)	97.7% (inactive)	92% (inactive)	1.58% (inactive)	90.4%	92%	0.39% (inactive)	0.16% (inactive)
Cc1ccc(O)c(-c2cc(C(=O)Nc3ccc(S(=O)(=O)N4CC(C)OC(C)C4)cc3)[nH]n2)c1 (centres undefined)	92% (inactive)	56.7% (inactive)	34.8% (active)	-8.67% (inactive)	43.5%	34.8%	-11.1% (inactive)	-1.59% (inactive)
Cn1c(=O)c2[nH]cnc2n(C)c1=O	101% (inactive)	107% (inactive)	97.4% (inactive)	5.22% (inactive)	92.1%	97.4%	-1.3% (inactive)	-2.83% (inactive)
CC1(C)C2CCC1(C)C(OC(=O)CSc1nc(N)cc(=O)[nH]1)C2 (centres undefined)	104% (inactive)	94.2% (inactive)	92.8% (inactive)	6.73% (inactive)	86.1%	92.8%	-2.53% (inactive)	-6.91% (inactive)
CCCc1cc(=O)[nH]c(SCc2ccccc2)n1	101% (inactive)	106% (inactive)	90.4% (inactive)	8.54% (inactive)	81.9%	90.4%	1.04% (inactive)	-2.46% (inactive)

Structure (SMILES)	viability [1]	viability [2]	viability [3]	differential viability (reversal) ([4]; H69AR cells + 2 uM doxorubicin)	viability [4, 7]	viability [4, 8]	inhibition [5]	inhibition [6]
COC(=O)CSc1nnc(CSc2nc(C)cc(C)n2)n1Cc1ccco1	81% (inactive)	104% (inactive)	99.8% (inactive)	24.3% (inactive)	75.5%	99.8%	-4.53% (inactive)	-7.27% (inactive)
COCCCC/C(=N\OCCN)c1ccc(C(F)(F)F)cc1	84% (inactive)	55.7% (inactive)	104% (inactive)	20% (inactive)	83.9%	104%	-0.91% (inactive)	-6.83% (inactive)
CCC1CCCCN1c1nc(-c2ccncc2)nc2ccccc12 (centres undefined)	76.5% (inactive)	15.1% (active)	14.5% (active)	-40.4% (inactive)	55%	14.5%	-0.79% (inactive)	0.49% (inactive)
O=C(CSc1nnc(Cc2ccccc2)n1-c1cccc(Cl)c1)N1CCOCC1	106% (inactive)	94.2% (inactive)	85.6% (inactive)	4.24% (inactive)	81.3%	85.6%	-4.8% (inactive)	-7.64% (inactive)
CCOc1cc(C2Nc3ccccc3C(=O)N2c2ccccc2OC)ccc1O (centres undefined)	98% (inactive)	105% (inactive)	95% (inactive)	0.125% (inactive)	94.9%	95%	-4.59% (inactive)	28.4% (inactive)
O=C(CN(CC1CCCO1)S(=O)(=O)c1ccc(S(=O)(=O)NC2CC2)cc1)Nc1ccccc1 (centres undefined)	109% (inactive)	96.9% (inactive)	95.3% (inactive)	-1.47% (inactive)	96.8%	95.3%	-2% (inactive)	-9.27% (inactive)
CCC(=O)N(Cc1ccco1)c1nc(-c2cc(OC)ccc2OC)cs1	105% (inactive)	42.8% (inactive)	69.3% (inactive)	-0.87% (inactive)	70.2%	69.3%	-2% (inactive)	-2.91% (inactive)
CNC[C@H](O)c1cccc(O)c1	131% (inactive)	93.7% (inactive)	92.5% (inactive)	7.67% (inactive)	84.8%	92.5%	-1.56% (inactive)	2.5% (inactive)
Cc1cc(=O)oc2cc(OCC(=O)OCC(=O)N3CCc4ccccc43)ccc12	103% (inactive)	101% (inactive)	93.2% (inactive)	-2.07% (inactive)	95.3%	93.2%	-8.38% (inactive)	-4.55% (inactive)
N#Cc1cnc(SCCc2ccccc2)nc1N	78% (inactive)	102% (inactive)	97.8% (inactive)	6.68% (inactive)	91.2%	97.8%	-5.14% (inactive)	0% (inactive)
C[N+](C)(C)CCOP(=O)([O-])OC[C@H](O)CO	100% (inactive)	99.1% (inactive)	96% (inactive)	0.95% (inactive)	95%	96%	-2.99% (inactive)	-5.17% (inactive)
CCN1C(=O)/C(=C/N(C)c2ccccc2)OC1=S	97% (inactive)	91.5% (inactive)	93.7% (inactive)	-0.96% (inactive)	94.7%	93.7%	-2.6% (inactive)	8.18% (inactive)
COC(=O)c1ccccc1NC(=O)CN1CCC(n2nnc3cc(F)ccc32)CC1	64% (inactive)	94.9% (inactive)	100% (inactive)	10.3% (inactive)	89.7%	100%	-6.16% (inactive)	-1.27% (inactive)
Cc1ccc2c(c1C)NC(C(=O)O)C1CC=CC21 (centres undefined)	91% (inactive)	98.1% (inactive)	98.2% (inactive)	1.46% (inactive)	96.7%	98.2%	-1.73% (inactive)	-1.09% (inactive)
Cc1cccc(N2CCN(C(=O)C3CCCN(S(=O)(=O)c4cnc[nH]4)C3)CC2C)c1 (centres undefined)	90% (inactive)	90.2% (inactive)	95.6% (inactive)	6.94% (inactive)	88.7%	95.6%	-0.26% (inactive)	-0.98% (inactive)
CCN(CC)c1ccc(C(=O)n2cnc3ccccc32)cc1	111% (inactive)	61.5% (inactive)	15.1% (active)	-53.7% (inactive)	68.8%	15.1%	-3.33% (inactive)	-2% (inactive)
